Assay results taken from EPA's CvTdb concentration-time database.

What was measured:
Rat [1] = assay: concentration in plasma after dosing; conditions: dosed: 2-Hydroxy-4-methoxybenzophenone, 100 mg/kg, oral, Female, F344
Mouse [2] = assay: concentration in plasma after dosing; conditions: 3 h; dosed: 2-Hydroxy-4-methoxybenzophenone; 250 mg/kg; oral; Female; B6C3F1
Rat [3] = assay: concentration in plasma after dosing; conditions: 0.25 h; dosed: 2-Hydroxy-4-methoxybenzophenone; 500 mg/kg; oral; Female; F344
Rat [4] = assay: concentration in plasma after dosing; conditions: dosed: 2-Hydroxy-4-methoxybenzophenone, 8 mg/kg, iv, Male, F344
Rat [5] = assay: concentration in plasma after dosing; conditions: dosed: 2-Hydroxy-4-methoxybenzophenone, 100 mg/kg, oral, Female, F344; remark: listed apart in the source
Rat [6] = assay: concentration in plasma after dosing; conditions: dosed: 2-Hydroxy-4-methoxybenzophenone, 500 mg/kg, oral, Female, F344
Rat [7] = assay: concentration in plasma after dosing; conditions: dosed: 2-Hydroxy-4-methoxybenzophenone, 100 mg/kg, oral, Female, F344; remark: listed apart in the source
Mouse [8] = assay: concentration in plasma after dosing; conditions: dosed: 2-Hydroxy-4-methoxybenzophenone, 100 mg/kg, oral, Male, B6C3F1
Rat [9] = assay: concentration in plasma after dosing; conditions: 10 min; dosed: Nitrite; 80 mg/kg; oral; Female; F344
Rat [10] = assay: concentration in plasma after dosing; conditions: 0.5 h; dosed: Nitrite; 80 mg/kg; oral; Female; F344
Rat [11] = assay: concentration in plasma after dosing; conditions: 0.5 h; dosed: Nitrite; 20 mg/kg; iv; Male; F344
Rat [12] = assay: concentration in plasma after dosing; conditions: dosed: Nitrite, 20 mg/kg, iv, Male, F344
Rat [13] = assay: concentration in brain after dosing; conditions: 24 h; dosed: Perfluorooctanoic acid; 12 mg/kg; oral; Male; Harlan Sprague Dawley
Rat [14] = assay: concentration in liver after dosing; conditions: 12 h; dosed: Fluorotelomer alcohol 8+2; 24 mg/kg; oral; Male; Harlan Sprague Dawley
Rat [15] = assay: concentration in brain after dosing; conditions: 6 h; dosed: Perfluorooctanoic acid; 12 mg/kg; oral; Male; Harlan Sprague Dawley
Rat [16] = assay: concentration in liver after dosing; conditions: 3 h; dosed: Fluorotelomer alcohol 8+2; 80 mg/kg; oral; Female; Harlan Sprague Dawley
Rat [17] = assay: concentration in liver after dosing; conditions: 24 h; dosed: Perfluorooctanoic acid; 12 mg/kg; oral; Male; Harlan Sprague Dawley
Rat [18] = assay: concentration in plasma after dosing; conditions: dosed: Fluorotelomer alcohol 8+2, 12 mg/kg, oral, Male, Harlan Sprague Dawley
Rat [19] = assay: concentration in kidney after dosing; conditions: 6 h; dosed: Fluorotelomer alcohol 8+2; 80 mg/kg; oral; Female; Harlan Sprague Dawley
Rat [20] = assay: concentration in kidney after dosing; conditions: 1 h; dosed: Fluorotelomer alcohol 8+2; 80 mg/kg; oral; Female; Harlan Sprague Dawley
Rat [21] = assay: concentration in liver after dosing; conditions: 3 h; dosed: Potassium Perfluorobutane Sulfonate; 20 mg/kg; oral; Female; Harlan Sprague Dawley
Rat [22] = assay: concentration in kidney after dosing; conditions: 6 h; dosed: Potassium Perfluorobutane Sulfonate; 20 mg/kg; oral; Male; Harlan Sprague Dawley
Rat [23] = assay: concentration in plasma after dosing; conditions: 0.75 h; dosed: Potassium Perfluorobutane Sulfonate; 4 mg/kg; iv; Female; Harlan Sprague-Dawley
Rat [24] = assay: concentration in plasma after dosing; conditions: dosed: Potassium Perfluorobutane Sulfonate, 4 mg/kg, oral, Male, Harlan Sprague Dawley
Rat [25] = assay: concentration in kidney after dosing; conditions: 3 h; dosed: Potassium Perfluorobutane Sulfonate; 20 mg/kg; oral; Male; Harlan Sprague Dawley
Rat [26] = assay: concentration in plasma after dosing; conditions: dosed: Potassium Perfluorobutane Sulfonate, 4 mg/kg, iv, Male, F344
Rat [27] = assay: concentration in plasma after dosing; conditions: 1.5 h; dosed: Potassium Perfluorobutane Sulfonate; 4 mg/kg; iv; Male; F344
Rat [28] = assay: concentration in plasma after dosing; conditions: dosed: Potassium Perfluorobutane Sulfonate, 4 mg/kg, oral, Male, Harlan Sprague Dawley; remark: listed apart in the source
human = assay: concentration in expired air after dosing; conditions: dosed: methyl tert-butyl ether, 15 mg, oral, male
How it was run: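 Points were largely digitised from plot screenshots with WebPlotDigitizer or otherwise copied from tables, and they remain in the units each source reported. They come from published in vivo toxicokinetic studies and two structured collections. Sampling and analytical methods follow each source and were often not reported.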

COc1ccc(C(=O)c2ccccc2)c(O)c1 [2-Hydroxy-4-methoxybenzophenone]
Conditions	concentration in plasma [ng/mL]
Mouse [8], 0.25 h	64.6
Mouse [8], 2 h	21.1
Mouse [8], 2.5 min	26.8
Mouse [8], 3 h	20
Mouse [8], 10 min	39.6
Rat [1], 3 h	13.6
Rat [1], 10 min	27.8
Rat [4], 0.25 h	1950
Rat [4], 2 h	84.6
Rat [5], 0.25 h	100
Rat [5], 4 h	16.3
Rat [6], 10 h	27.5
Rat [6], 10 min	52.4
Rat [7], 3 h	7.19
Rat [7], 10 min	38.2

Conditions	concentration in plasma [ng/mL]
Mouse [2]	36.8
Rat [3]	1730

O=N[O-] [Nitrite]
Conditions	concentration in plasma [ng/mL]
Rat [9]	31800
Rat [10]	8900
Rat [11]	8100

Rat [12]
Conditions	concentration in plasma [ng/mL]
0.75 h	4000
2 min	2000

O=C(O)C(F)(F)C(F)(F)C(F)(F)C(F)(F)C(F)(F)C(F)(F)C(F)(F)F [Perfluorooctanoic acid]
Conditions	concentration in brain [ng/g]	concentration in kidney [ng/g]	concentration in liver [ng/g]
Rat [13]	1290	–	–
Rat [14]	–	–	1700
Rat [15]	1350	–	–
Rat [16]	–	–	2300
Rat [17]	–	–	60800
Rat [19]	–	1730	–
Rat [20]	–	353	–

Rat [18]
Conditions	concentration in plasma [ng/mL]
0.5 h	108
9 h	851

O=S(=O)([O-])C(F)(F)C(F)(F)C(F)(F)C(F)(F)F.[K+] [Potassium Perfluorobutane Sulfonate]
Conditions	concentration in kidney [ng/g]	concentration in liver [ng/g]	concentration in plasma [ng/mL]
Rat [21]	–	5050	–
Rat [22]	11000	–	–
Rat [23]	–	–	6450
Rat [25]	27100	–	–
Rat [27]	–	–	1850

Conditions	concentration in plasma [ng/mL]
Rat [24], 3 h	15100
Rat [24], 5 min	320
Rat [26], 0.25 h	27200
Rat [26], 6 h	4170
Rat [28], 0.75 h	13400
Rat [28], 12 h	4960

CC(C)(C)O [tert-butyl alcohol]
human
Conditions	concentration in expired air [nM]
0.163 h	1.334
0.3286 h	2.062
0.5019 h	2.062
0.6649 h	2.197
0.8305 h	1.982
0.9909 h	1.774
1.501 h	1.665
1.995 h	1.562
2.994 h	1.49
3.99 h	1.323
4.991 h	1.366
5.99 h	1.242
